Measured values published in ChEMBL document CHEMBL1149712, “Pyrrolidine-carboxamides and oxadiazoles as potent hNK1 antagonists” (Bioorg Med Chem Lett, 2007).

Key:
Substance-P receptor [1] = molecular target: T1, Substance-P receptor (Homo sapiens, UniProt P25103); test: Displacement of [125I]SP from human NK1 receptor expressed in CHO cells; assay type: cell-based
Cytochrome P450 2C9 = Cytochrome P450 2C9 (Homo sapiens, UniProt P11712); test: Inhibition of human CYP2C9; assay type: ADME
Cytochrome P450 3A4 = Cytochrome P450 3A4 (Homo sapiens, UniProt P08684); test: Inhibition of human CYP3A4; assay type: ADME
Cytochrome P450 3A4, sequence (P08684 whole entry): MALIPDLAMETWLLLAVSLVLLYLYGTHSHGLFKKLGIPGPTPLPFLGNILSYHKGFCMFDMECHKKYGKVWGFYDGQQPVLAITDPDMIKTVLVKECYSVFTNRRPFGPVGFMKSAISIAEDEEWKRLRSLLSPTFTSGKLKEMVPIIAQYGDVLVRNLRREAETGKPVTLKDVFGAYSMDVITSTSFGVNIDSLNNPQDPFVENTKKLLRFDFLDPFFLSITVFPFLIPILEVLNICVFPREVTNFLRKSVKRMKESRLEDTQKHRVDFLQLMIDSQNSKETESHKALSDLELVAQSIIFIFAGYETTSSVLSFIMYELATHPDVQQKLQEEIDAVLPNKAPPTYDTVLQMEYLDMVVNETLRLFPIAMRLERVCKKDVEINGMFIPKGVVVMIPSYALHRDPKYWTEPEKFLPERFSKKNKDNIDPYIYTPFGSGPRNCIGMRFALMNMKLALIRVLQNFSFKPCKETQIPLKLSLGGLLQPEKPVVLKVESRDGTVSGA

Gerbil, jird [2] = test: Inhibition of agonist-induced foot tapping in iv dosed gerbil after 24 hrs; assay type: functional; conditions: Meriones
Procedure, shortened: (§1)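 Gerbils received the test compound by iv infusion, followed by a central (icv) injection of an NK1 agonist at a set time after infusion (0, 4 or 24 h). The agonist-induced foot-tapping response was monitored for blockade. Results are reported as % inhibition at a single dose (mpk) or as ED50.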

Substance-P receptor [3] = molecular target: T1, Substance-P receptor; test: Displacement of [125I]SP from human NK1 receptor expressed in CHO cells in presence of 50% human serum; assay type: cell-based
Cytochrome P450 2D6 = Cytochrome P450 2D6 (Homo sapiens, UniProt P10635); test: Inhibition of human CYP2D6; assay type: ADME
Cytochrome P450 2D6, sequence (P10635 whole entry): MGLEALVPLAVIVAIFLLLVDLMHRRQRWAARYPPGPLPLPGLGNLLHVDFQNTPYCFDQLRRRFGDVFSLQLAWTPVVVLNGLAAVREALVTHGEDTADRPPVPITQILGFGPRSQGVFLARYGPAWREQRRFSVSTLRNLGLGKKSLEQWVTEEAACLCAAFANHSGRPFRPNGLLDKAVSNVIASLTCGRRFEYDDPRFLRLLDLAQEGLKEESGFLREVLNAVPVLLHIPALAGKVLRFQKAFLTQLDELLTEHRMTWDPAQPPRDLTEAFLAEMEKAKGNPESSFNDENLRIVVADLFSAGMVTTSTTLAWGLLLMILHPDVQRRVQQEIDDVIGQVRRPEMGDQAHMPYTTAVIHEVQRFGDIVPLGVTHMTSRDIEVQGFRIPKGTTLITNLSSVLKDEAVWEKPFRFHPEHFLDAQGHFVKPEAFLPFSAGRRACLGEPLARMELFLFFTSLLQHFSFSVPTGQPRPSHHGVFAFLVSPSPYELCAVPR

Gerbil, jird [4] = test: Inhibition of agonist-induced foot tapping in iv dosed gerbil; assay type: functional; conditions: Meriones; procedure, shortened: as §1
Gerbil, jird [5] = test: Inhibition of agonist-induced foot tapping in gerbil at 6 mpk, iv after 24 hrs; assay type: functional; conditions: Meriones; procedure, shortened: as §1
Gerbil, jird [6] = test: Inhibition of agonist-induced foot tapping in gerbil at 2 mpk, iv after 24 hrs; assay type: functional; conditions: Meriones, 4 h, in the assay text read “after 4 hrs” for “after 24 hrs”; procedure, shortened: as §1
[7] = Half life in rat; assay type: ADME, organism-based; conditions: in vivo
Gerbil, jird [8] = test: Inhibition of agonist-induced foot tapping in gerbil at 3 mpk, iv after 24 hrs; assay type: functional; conditions: Meriones; procedure, shortened: as §1

T1 sequence (P25103 whole entry): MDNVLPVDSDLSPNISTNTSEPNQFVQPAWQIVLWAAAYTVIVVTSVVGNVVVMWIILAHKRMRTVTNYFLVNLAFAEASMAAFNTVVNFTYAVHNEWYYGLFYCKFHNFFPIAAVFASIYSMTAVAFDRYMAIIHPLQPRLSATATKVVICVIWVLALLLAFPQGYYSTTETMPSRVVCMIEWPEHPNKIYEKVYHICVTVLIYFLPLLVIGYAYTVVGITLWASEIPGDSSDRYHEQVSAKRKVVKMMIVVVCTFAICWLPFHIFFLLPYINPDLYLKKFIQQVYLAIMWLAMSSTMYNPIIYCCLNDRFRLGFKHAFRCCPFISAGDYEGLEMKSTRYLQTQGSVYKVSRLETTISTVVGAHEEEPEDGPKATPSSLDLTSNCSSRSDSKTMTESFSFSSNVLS
Cytochrome P450 2C9, sequence (P11712 whole entry): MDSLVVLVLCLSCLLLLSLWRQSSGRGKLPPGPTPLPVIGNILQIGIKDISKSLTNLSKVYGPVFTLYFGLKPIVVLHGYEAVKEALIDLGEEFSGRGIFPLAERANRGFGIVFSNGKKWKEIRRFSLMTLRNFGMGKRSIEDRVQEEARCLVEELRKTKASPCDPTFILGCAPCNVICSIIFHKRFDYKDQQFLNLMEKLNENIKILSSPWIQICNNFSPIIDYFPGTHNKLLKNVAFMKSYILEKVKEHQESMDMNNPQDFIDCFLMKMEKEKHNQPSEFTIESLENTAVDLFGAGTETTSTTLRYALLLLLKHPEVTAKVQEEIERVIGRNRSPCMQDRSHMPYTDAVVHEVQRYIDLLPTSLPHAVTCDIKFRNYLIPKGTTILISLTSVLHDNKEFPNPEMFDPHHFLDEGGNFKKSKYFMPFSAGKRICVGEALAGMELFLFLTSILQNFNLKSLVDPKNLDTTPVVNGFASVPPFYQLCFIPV

SMILES | IC50 (Substance-P receptor [1]) | IC50 (Substance-P receptor [3]) | also measured
CN(Cc1cc(C(F)(F)F)cc(C(F)(F)F)c1)C(=O)[C@H]1CN(C(=O)NC2CCCCC2)C[C@@H]1c1ccccc1 | 0.79 nM | – | –
CN(Cc1cc(C(F)(F)F)cc(C(F)(F)F)c1)C(=O)[C@H]1CN(C(=O)C2CCNCC2)C[C@@H]1c1ccccc1 | 4.1 nM | – | –
CN(Cc1cc(C(F)(F)F)cc(C(F)(F)F)c1)C(=O)[C@H]1CN(C(=O)c2cncnc2)C[C@@H]1c1ccccc1 | 24 nM | – | –
CC(=O)N1CCC(C(=O)N2C[C@H](C(=O)N(C)Cc3cc(C(F)(F)F)cc(C(F)(F)F)c3)[C@H](c3ccccc3)C2)CC1 | 3.7 nM | – | –
CC(=O)N1CCC(C(=O)N2C[C@@H](C(=O)N(C)Cc3cc(C(F)(F)F)cc(C(F)(F)F)c3)[C@H](c3ccccc3)C2)CC1 | 0.97 nM | – | –
CC(C)(C)OC(=O)N1CC[C@H](c2ccccc2)[C@@H](C(=O)NCc2cc(C(F)(F)F)cc(C(F)(F)F)c2)C1 | 450 nM | – | –
CN(Cc1cc(C(F)(F)F)cc(C(F)(F)F)c1)C(=O)[C@H]1CN(C(=O)OC(C)(C)C)C[C@@H]1c1ccccc1 | 11 nM | – | –
CN(Cc1cc(C(F)(F)F)cc(C(F)(F)F)c1)C(=O)[C@H]1CN(C(=O)C2CCCCC2)C[C@@H]1c1ccccc1 | 0.68 nM | – | –
CC(C)(C)OC(=O)N1C[C@H](C(=O)NCc2cc(C(F)(F)F)cc(C(F)(F)F)c2)[C@@H](c2ccccc2)C1 | 142 nM | – | –
CN(Cc1cc(C(F)(F)F)cc(C(F)(F)F)c1)C(=O)[C@H]1CN(CC2CCCCC2)C[C@@H]1c1ccccc1 | 62 nM | – | –
CN(Cc1cc(C(F)(F)F)cc(C(F)(F)F)c1)C(=O)[C@H]1CN(C(=O)N2CCCCC2)C[C@@H]1c1ccccc1 | 13 nM | – | –
CN(Cc1cc(C(F)(F)F)cc(C(F)(F)F)c1)C(=O)[C@H]1CN(C(=O)c2ncccn2)C[C@@H]1c1ccccc1 | 0.84 nM | – | –
CN(Cc1cc(C(F)(F)F)cc(C(F)(F)F)c1)C(=O)[C@H]1CN(C(=O)c2cnccn2)C[C@@H]1c1ccccc1 | 0.74 nM | – | –
CN(Cc1cc(C(F)(F)F)cc(C(F)(F)F)c1)C(=O)[C@H]1CN(C(=O)c2ccncn2)C[C@@H]1c1ccccc1 | 3.4 nM | – | –

Stronger by IC50 (Substance-P receptor [1]), values ahead:

IC50 (Substance-P receptor [1]) | IC50 (Substance-P receptor [3]) | SMILES | also measured
0.09 nM | 8 nM | Cc1cnc(C(=O)N2C[C@H](C(=O)N(C)Cc3cc(C(F)(F)F)cc(C(F)(F)F)c3)[C@@H](c3ccc(F)cc3C)C2)cn1 | IC50 (Cytochrome P450 2C9): 43000 nM; IC50 (Cytochrome P450 3A4): 11000 nM; ED50 (Gerbil, jird [2]): 6 mg/kg; IC50 (Cytochrome P450 2D6): 73000 nM; ED50 (Gerbil, jird [4]): 6 mg/kg
0.58 nM | – | Cc1cnc(C(=O)N2C[C@H](C(=O)N(C)Cc3cc(C(F)(F)F)cc(C(F)(F)F)c3)[C@@H](c3ccccc3)C2)cn1 | –
0.05 nM | 0.51 nM | CC(=O)N1CCC(C(=O)N2C[C@H](C(=O)N(C)C(C)(C)c3cc(C(F)(F)F)cc(C(F)(F)F)c3)[C@@H](c3ccc(F)cc3C)C2)CC1 | IC50 (Cytochrome P450 2C9): > 100000 nM; IC50 (Cytochrome P450 3A4): 49000 nM; inhibition in vivo at 6 mg/kg (Gerbil, jird [5]): 2%; inhibition in vivo at 2 mg/kg (Gerbil, jird [6]): 100%; IC50 (Cytochrome P450 2D6): 57000 nM
0.05 nM | 0.21 nM | CC(=O)N1CCC(C(=O)N2C[C@H](C(=O)N(C)Cc3cc(C(F)(F)F)cc(C(F)(F)F)c3)[C@@H](c3ccc(F)cc3C)C2)CC1 | IC50 (Cytochrome P450 2C9): 69000 nM; IC50 (Cytochrome P450 3A4): 11000 nM; inhibition in vivo at 6 mg/kg (Gerbil, jird [5]): 24%; inhibition in vivo at 2 mg/kg (Gerbil, jird [6]): 100%; IC50 (Cytochrome P450 2D6): 92000 nM
0.07 nM | 2.8 nM | CC(=O)N1CCC(C(=O)N2C[C@H](c3nc(C(C)(C)c4cc(C(F)(F)F)cc(C(F)(F)F)c4)no3)[C@@H](c3ccc(F)cc3C)C2)CC1 | inhibition in vivo at 6 mg/kg (Gerbil, jird [5]): 1%; inhibition in vivo at 2 mg/kg (Gerbil, jird [6]): 92%
0.17 nM | 20 nM | CC(=O)N1CCC(C(=O)N2C[C@@H](c3nc(C(C)(C)c4cc(C(F)(F)F)cc(C(F)(F)F)c4)no3)[C@H](c3ccc(F)cc3C)C2)CC1 | inhibition in vivo at 6 mg/kg (Gerbil, jird [5]): 1%
0.07 nM | 6 nM | CC(=O)N1CCC(C(=O)N2C[C@H](c3noc(C(C)(C)c4cc(C(F)(F)F)cc(C(F)(F)F)c4)n3)[C@@H](c3ccc(F)cc3C)C2)CC1 | IC50 (Cytochrome P450 2C9): 9000 nM; IC50 (Cytochrome P450 3A4): 100000 nM; IC50 (Cytochrome P450 2D6): 63000 nM
0.03 nM | 0.17 nM | CC(=O)N1CCC(C(=O)N2C[C@@H](c3noc(C(C)(C)c4cc(C(F)(F)F)cc(C(F)(F)F)c4)n3)[C@H](c3ccc(F)cc3C)C2)CC1 | inhibition in vivo at 6 mg/kg (Gerbil, jird [5]): 60%
0.42 nM | 4.5 nM | CC(=O)N1CCC(C(=O)N2C[C@H](C(=O)N(C)Cc3cc(C(F)(F)F)cc(C(F)(F)F)c3)[C@@H](c3ccccc3)C2)CC1 (stereo in doubt; 8c) | IC50 (Cytochrome P450 2C9): 26000 nM; IC50 (Cytochrome P450 3A4): 18000 nM; half-life [7]: 42 min; IC50 (Cytochrome P450 2D6): 24000 nM; ED50 (Gerbil, jird [4]): 0.41 mg/kg; inhibition in vivo at 3 mg/kg (Gerbil, jird [8]): 29%
0.12 nM | – | CC(=O)N1CCC(C(=O)N2C[C@H](C(=O)N(C)Cc3cc(C(F)(F)F)cc(C(F)(F)F)c3)[C@@H](c3ccccc3)C2)CC1 (stereo in doubt; 27) | –
